ChEMBL document CHEMBL1275252, “First survey of metallo-beta-lactamases in clinical isolates of Pseudomonas aeruginosa in a German university hospital” (2010)
Converted amounts (≈) assume the structure as drawn.

What was measured:
Format in all cases: functional
[1] = system: Pseudomonas aeruginosa; experiment: Antimicrobial activity against Pseudomonas aeruginosa isolate PA462 expressing VIM-2 beta-lactamase
[2] = system: Pseudomonas aeruginosa; experiment: Antimicrobial activity against Pseudomonas aeruginosa PA386 expressing IMP-13 beta-lactamase
In short: (§1)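 Well-characterized MBL-producing control strains from earlier studies: nine P. aeruginosa and one A. baumannii. MIC was read in μg/ml and used to set screening breakpoints for MBL producers.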

[3] = system: Pseudomonas aeruginosa; experiment: Antimicrobial activity against Pseudomonas aeruginosa PA553 expressing SPM-1 beta-lactamase; in short: as §1
[4] = system: Pseudomonas aeruginosa; experiment: Antimicrobial activity against metallo-beta-lactamase-negative Pseudomonas aeruginosa isolate PA368
In short: (§2)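 MBL-negative clinical P. aeruginosa isolates with reduced imipenem susceptibility, collected at the study hospital, some from cystic fibrosis patients. Species identity was confirmed by automated Gram-negative identification card. MIC was read in μg/ml.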

[5] = system: Pseudomonas aeruginosa; experiment: Antimicrobial activity against metallo-beta-lactamase-negative Pseudomonas aeruginosa isolate PA774 isolated from patient with cystic fibrosis; in short: as §2
[6] = system: Pseudomonas aeruginosa; experiment: Antimicrobial activity against metallo-beta-lactamase-negative Pseudomonas aeruginosa isolate PA509
[7] = system: Pseudomonas aeruginosa; experiment: Antimicrobial activity against metallo-beta-lactamase-negative Pseudomonas aeruginosa isolate PA356; in short: as §2
[8] = system: Pseudomonas aeruginosa; experiment: Antimicrobial activity against metallo-beta-lactamase-negative Pseudomonas aeruginosa isolate PA339; in short: as §2
[9] = system: Pseudomonas aeruginosa; experiment: Antimicrobial activity against metallo-beta-lactamase-negative Pseudomonas aeruginosa isolate PA736 isolated from patient with cystic fibrosis; in short: as §2
[10] = system: Pseudomonas aeruginosa; experiment: Antimicrobial activity against Pseudomonas aeruginosa PA554 expressing GIM-1 beta-lactamase; in short: as §1
[11] = system: Pseudomonas aeruginosa; experiment: Antimicrobial activity against metallo-beta-lactamase-negative Pseudomonas aeruginosa isolate PA342; in short: as §2
[12] = system: Pseudomonas aeruginosa; experiment: Antimicrobial activity against metallo-beta-lactamase-negative Pseudomonas aeruginosa isolate PA479
[13] = system: Pseudomonas aeruginosa; experiment: Antimicrobial activity against Pseudomonas aeruginosa isolate PA399 expressing VIM-2 beta-lactamase
[14] = system: Pseudomonas aeruginosa; experiment: Antimicrobial activity against metallo-beta-lactamase-negative Pseudomonas aeruginosa isolate PA340; in short: as §2
[15] = system: Pseudomonas aeruginosa; experiment: Antimicrobial activity against Pseudomonas aeruginosa PA373 expressing VIM-2 beta-lactamase; in short: as §1
[16] = system: Pseudomonas aeruginosa; experiment: Antimicrobial activity against metallo-beta-lactamase-negative Pseudomonas aeruginosa isolate PA381; in short: as §2
[17] = system: Pseudomonas aeruginosa; experiment: Antimicrobial activity against metallo-beta-lactamase-negative Pseudomonas aeruginosa isolate PA346; in short: as §2
[18] = system: Pseudomonas aeruginosa; experiment: Antimicrobial activity against metallo-beta-lactamase-negative Pseudomonas aeruginosa isolate PA362; in short: as §2
[19] = system: Pseudomonas aeruginosa; experiment: Antimicrobial activity against metallo-beta-lactamase-negative Pseudomonas aeruginosa isolate PA734 isolated from patient with cystic fibrosis; in short: as §2
[20] = system: Pseudomonas aeruginosa; experiment: Antimicrobial activity against metallo-beta-lactamase-negative Pseudomonas aeruginosa isolate PA395; in short: as §2
[21] = system: Pseudomonas aeruginosa; experiment: Antimicrobial activity against metallo-beta-lactamase-negative Pseudomonas aeruginosa isolate PA380; in short: as §2
[22] = system: Pseudomonas aeruginosa; experiment: Antimicrobial activity against metallo-beta-lactamase-negative Pseudomonas aeruginosa isolate PA349; in short: as §2
[23] = system: Pseudomonas aeruginosa; experiment: Antimicrobial activity against metallo-beta-lactamase-negative Pseudomonas aeruginosa isolate PA376
[24] = system: Pseudomonas aeruginosa; experiment: Antimicrobial activity against Pseudomonas aeruginosa isolate PA477 expressing VIM-2 beta-lactamase
[25] = system: Pseudomonas aeruginosa; experiment: Antimicrobial activity against Pseudomonas aeruginosa isolate PA469 expressing VIM-2 beta-lactamase
[26] = system: Pseudomonas aeruginosa; experiment: Antimicrobial activity against Pseudomonas aeruginosa PA431 expressing IMP-1 beta-lactamase; in short: as §1
[27] = system: Pseudomonas aeruginosa; experiment: Antimicrobial activity against Pseudomonas aeruginosa isolate PA465 expressing VIM-2 beta-lactamase
[28] = system: Pseudomonas aeruginosa; experiment: Antimicrobial activity against Pseudomonas aeruginosa PA399 expressing VIM-2 beta-lactamase; in short: as §1
[29] = system: Pseudomonas aeruginosa; experiment: Antimicrobial activity against metallo-beta-lactamase-negative Pseudomonas aeruginosa isolate PA494
[30] = system: Pseudomonas aeruginosa; experiment: Antimicrobial activity against metallo-beta-lactamase-negative Pseudomonas aeruginosa isolate PA377; in short: as §2
[31] = system: Pseudomonas aeruginosa; experiment: Antimicrobial activity against Pseudomonas aeruginosa PA430 expressing VIM-4 beta-lactamase; in short: as §1
[32] = system: Pseudomonas aeruginosa; experiment: Antimicrobial activity against metallo-beta-lactamase-negative Pseudomonas aeruginosa isolate PA355; in short: as §2
[33] = system: Pseudomonas aeruginosa; experiment: Antimicrobial activity against metallo-beta-lactamase-negative Pseudomonas aeruginosa isolate PA352; in short: as §2
[34] = system: Pseudomonas aeruginosa; experiment: Antimicrobial activity against metallo-beta-lactamase-negative Pseudomonas aeruginosa isolate PA341; in short: as §2
[35] = system: Pseudomonas aeruginosa; experiment: Antimicrobial activity against metallo-beta-lactamase-negative Pseudomonas aeruginosa isolate PA459; in short: as §2
[36] = system: Pseudomonas aeruginosa; experiment: Antimicrobial activity against metallo-beta-lactamase-negative Pseudomonas aeruginosa isolate PA370; in short: as §2
[37] = system: Pseudomonas aeruginosa; experiment: Antimicrobial activity against Pseudomonas aeruginosa PA550 expressing VIM-1 beta-lactamase; in short: as §1
[38] = system: Pseudomonas aeruginosa; experiment: Antimicrobial activity against metallo-beta-lactamase-negative Pseudomonas aeruginosa isolate PA460
[39] = system: Acinetobacter baumannii; experiment: Antimicrobial activity against Acinetobacter baumannii AB551 expressing SIM-1 beta-lactamase; in short: as §1
[40] = system: Pseudomonas aeruginosa; experiment: Antimicrobial activity against metallo-beta-lactamase-negative Pseudomonas aeruginosa isolate PA758 isolated from patient with cystic fibrosis; in short: as §2
[41] = system: Pseudomonas aeruginosa; experiment: Antimicrobial activity against Pseudomonas aeruginosa isolate PA510 expressing VIM-2 beta-lactamase
[42] = system: Pseudomonas aeruginosa; experiment: Antimicrobial activity against metallo-beta-lactamase-negative Pseudomonas aeruginosa isolate PA364; in short: as §2
[43] = system: Pseudomonas aeruginosa; experiment: Antimicrobial activity against metallo-beta-lactamase-negative Pseudomonas aeruginosa isolate PA382; in short: as §2
[44] = system: Pseudomonas aeruginosa; experiment: Antimicrobial activity against Pseudomonas aeruginosa isolate PA481 expressing VIM-2 beta-lactamase
[45] = system: Pseudomonas aeruginosa; experiment: Antimicrobial activity against metallo-beta-lactamase-negative Pseudomonas aeruginosa isolate PA350; in short: as §2
[46] = system: Pseudomonas aeruginosa; experiment: Antimicrobial activity against metallo-beta-lactamase-negative Pseudomonas aeruginosa isolate PA361; in short: as §2
[47] = system: Pseudomonas aeruginosa; experiment: Antimicrobial activity against Pseudomonas aeruginosa isolate PA500 expressing VIM-1 beta-lactamase
[48] = system: Pseudomonas aeruginosa; experiment: Antimicrobial activity against metallo-beta-lactamase-negative Pseudomonas aeruginosa isolate PA483
[49] = system: Pseudomonas aeruginosa; experiment: Antimicrobial activity against metallo-beta-lactamase-negative Pseudomonas aeruginosa isolate PA360; in short: as §2
[50] = system: Pseudomonas aeruginosa; experiment: Antimicrobial activity against Pseudomonas aeruginosa PA552 expressing IMP-1 beta-lactamase; in short: as §1
[51] = system: Pseudomonas aeruginosa; experiment: Antimicrobial activity against Pseudomonas aeruginosa isolate PA475 expressing VIM-2 beta-lactamase
[52] = system: Pseudomonas aeruginosa; experiment: Antimicrobial activity against metallo-beta-lactamase-negative Pseudomonas aeruginosa isolate PA507; in short: as §2

For `C[C@@H](O)[C@H]1C(=O)N2C(C(=O)O)=C(SCCNC=N)C[C@H]12` [IMIPENEM ANHYDROUS], the MIC [1] was at least 16 µg/mL, the MIC [2] was at least 16 µg/mL and the MIC [3] was at least 16 µg/mL. The MIC [4] was at least 16 µg/mL, the MIC [5] was at least 16 µg/mL and the MIC [6] was at least 16 µg/mL. For the same compound, the MIC [7] was at least 16 µg/mL, the MIC [8] was at least 16 µg/mL and the MIC [9] was 8 µg/mL (≈ 26.7 µM). It also gave an MIC [10] of at least 16 µg/mL, an MIC [11] of at least 16 µg/mL and an MIC [12] of 8 µg/mL (≈ 26.7 µM). For the same compound, the MIC [13] was at least 16 µg/mL, the MIC [14] was 8 µg/mL (≈ 26.7 µM) and the MIC [15] was at least 16 µg/mL. It also gave an MIC [16] of at least 16 µg/mL, an MIC [17] of at least 16 µg/mL and an MIC [18] of 8 µg/mL (≈ 26.7 µM). The MIC [19] was at least 16 µg/mL, the MIC [20] was at least 16 µg/mL and the MIC [21] was 8 µg/mL (≈ 26.7 µM). It also gave an MIC [22] of at least 16 µg/mL, an MIC [23] of at least 16 µg/mL and an MIC [24] of at least 16 µg/mL. The MIC [25] was at least 16 µg/mL, the MIC [26] was 8 µg/mL (≈ 26.7 µM) and the MIC [27] was at least 16 µg/mL. It also gave an MIC [28] of at least 16 µg/mL, an MIC [29] of at least 16 µg/mL and an MIC [30] of at least 16 µg/mL. For the same compound, the MIC [31] was at least 16 µg/mL, the MIC [32] was at least 16 µg/mL and the MIC [33] was at least 16 µg/mL. It also gave an MIC [34] of at least 16 µg/mL, an MIC [35] of at least 16 µg/mL and an MIC [36] of at least 16 µg/mL. The MIC [37] was at least 16 µg/mL, the MIC [38] was at least 16 µg/mL and the MIC [39] was at least 16 µg/mL. It also gave an MIC [40] of at least 16 µg/mL, an MIC [41] of at least 16 µg/mL and an MIC [42] of 8 µg/mL (≈ 26.7 µM). The MIC [43] was at least 16 µg/mL, the MIC [44] was at least 16 µg/mL and the MIC [45] was at least 16 µg/mL. For the same compound, the MIC [46] was at least 16 µg/mL, the MIC [47] was at least 16 µg/mL and the MIC [48] was at least 16 µg/mL. For the same compound, the MIC [49] was 8 µg/mL (≈ 26.7 µM), the MIC [50] was at least 16 µg/mL and the MIC [51] was at least 16 µg/mL.
With `C[C@@H](O)[C@H]1C(=O)N2C(C(=O)O)=C(S[C@@H]3CN[C@H](C(=O)N(C)C)C3)[C@H](C)[C@H]12` [MEROPENEM] the MIC [1] was at least 16 µg/mL, the MIC [6] was at least 16 µg/mL and the MIC [12] was at least 16 µg/mL. For the same compound, the MIC [13] was at least 16 µg/mL, the MIC [24] was at least 16 µg/mL and the MIC [25] was at least 16 µg/mL. For the same compound, the MIC [27] was at least 16 µg/mL, the MIC [29] was 8 µg/mL (≈ 20.9 µM) and the MIC [35] was 8 µg/mL (≈ 20.9 µM). It also gave an MIC [38] of 8 µg/mL (≈ 20.9 µM), an MIC [41] of at least 16 µg/mL and an MIC [44] of at least 16 µg/mL. It also gave an MIC [52] of 4 µg/mL (≈ 10.4 µM), an MIC [47] of at least 16 µg/mL and an MIC [48] of at least 16 µg/mL. For the same compound, the MIC [51] was at least 16 µg/mL.
